Measured values reported in ChEMBL document CHEMBL4017446, “Discovery of (2-aminophenyl)methanol as a new molecular chaperone that rescues the localization of P123S mutant pendrin stably expressed in HEK293 cells” (Bioorg Med Chem, 2017).
The source made the active and inactive calls. The rule behind the calls is not given here.

Key:
HEK293 [1] = experiment: Cytotoxicity against HEK293 cells harboring pendrin P123S mutant after 72 hrs by MTT assay; type: cell-based; conditions: Homo sapiens, HEK293, 72 h
Method in brief: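 Stable P123S pendrin HEK293 cells were seeded at 5 × 10^4 cells/well and preincubated 12 h at 37 °C. Cells were then exposed to compound at various concentrations in RPMI-1640 for 72 h. Viability was measured by MTT, and IC50 was taken from semilogarithmic dose-response plots. Triplicate experiments.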

[2] = test system: T1, Pendrin (Homo sapiens), O43511 [P123S]; experiment: (§1) Chaperone activity at recombinant human C-terminal FLAG-tagged pendrin P123S mutant expressed in HEK293 cells assessed as intracellular localization of mutant protein in plasma membrane at 10 mM incubated for 12 hrs followed by compound washout measured after 6 hrs by DAPI staining based immunofluorescence microscopic analysis; type: cell-based
T1 sequence (whole entry): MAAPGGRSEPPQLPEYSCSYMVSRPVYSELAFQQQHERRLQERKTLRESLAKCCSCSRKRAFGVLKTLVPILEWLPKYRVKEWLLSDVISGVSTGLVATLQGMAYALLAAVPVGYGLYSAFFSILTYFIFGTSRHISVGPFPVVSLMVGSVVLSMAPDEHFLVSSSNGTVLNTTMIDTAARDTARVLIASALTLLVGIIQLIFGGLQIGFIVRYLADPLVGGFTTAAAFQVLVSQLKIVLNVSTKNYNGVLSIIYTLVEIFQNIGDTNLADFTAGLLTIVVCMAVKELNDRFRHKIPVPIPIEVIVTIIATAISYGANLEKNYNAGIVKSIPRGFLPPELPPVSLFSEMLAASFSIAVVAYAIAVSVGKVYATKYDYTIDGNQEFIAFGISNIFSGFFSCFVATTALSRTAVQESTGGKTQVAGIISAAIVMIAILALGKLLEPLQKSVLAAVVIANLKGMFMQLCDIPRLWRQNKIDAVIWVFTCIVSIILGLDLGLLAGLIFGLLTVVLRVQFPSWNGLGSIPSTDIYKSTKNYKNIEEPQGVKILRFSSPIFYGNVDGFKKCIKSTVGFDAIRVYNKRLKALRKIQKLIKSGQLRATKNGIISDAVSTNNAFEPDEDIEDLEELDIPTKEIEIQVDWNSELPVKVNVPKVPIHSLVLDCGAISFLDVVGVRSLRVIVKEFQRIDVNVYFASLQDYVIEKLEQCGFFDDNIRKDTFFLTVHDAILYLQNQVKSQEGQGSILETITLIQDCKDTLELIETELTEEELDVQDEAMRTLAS
Method in brief: (§2)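 Stable P123S pendrin HEK293 cells (5 × 10^4/well) were exposed to compound or 0.1% DMSO for 12 h, washed with PBS, then kept in fresh medium for 0, 6 or 12 h. They were then anti-FLAG/DAPI immunostained and imaged by confocal microscopy to follow pendrin distribution at the plasma membrane. Triplicate experiments.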

[3] = test system: T1, Pendrin (Homo sapiens), O43511 [P123S]; experiment: Chaperone activity at recombinant human C-terminal FLAG-tagged pendrin P123S mutant expressed in HEK293 cells assessed as increase in fluorescence intensity ratio of plasma membrane to cytoplasm measured after 12 hrs by DAPI staining based immunofluorescence microscopic method; type: cell-based
Method in brief: (§3)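 Stable HEK293 line expressing FLAG-tagged P123S pendrin, grown in 10% FBS-RPMI-1640, treated 12 h with compound or vehicle (0.1% DMSO) in 35 mm dishes. Cells were fixed in 4% paraformaldehyde, stained with anti-FLAG primary antibody, Alexa Fluor 546 secondary and DAPI, and imaged by confocal microscopy. Mean intensities of 20 regions ([…]) in plasma membrane and cytoplasm gave the M/C ratio; 6–9 cells averaged.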

[4] = test system: T1, Pendrin (Homo sapiens), O43511 [P123S]; experiment: Chaperone activity at recombinant human C-terminal FLAG-tagged pendrin P123S mutant expressed in HEK293 cells assessed as fluorescence intensity ratio of plasma membrane to cytoplasm at 10 mM measured after 12 hrs by DAPI staining based immunofluorescence microscopic method; type: cell-based; method in brief: as §3
[5] = test system: T1, Pendrin (Homo sapiens), O43511 [P123S]; experiment: Chaperone activity at recombinant human C-terminal FLAG-tagged pendrin P123S mutant expressed in HEK293 cells assessed as translocation of mutant protein from cytoplasm to plasma membrane at 1 to 10 mM measured after 12 hrs by DAPI staining based immunofluorescence microscopic analysis; type: cell-based
Method in brief: (§4)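 HEK293 cells stably expressing FLAG-tagged P123S pendrin were incubated 12 h with compound or 0.1% DMSO in dishes. WT-pendrin cells given vehicle served as reference. Cells were fixed in paraformaldehyde, blocked in 1% BSA, stained with anti-FLAG/Alexa Fluor 546 secondary plus DAPI, and membrane versus cytoplasmic localization was judged by confocal imaging.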

[6] = test system: T1, Pendrin (Homo sapiens), O43511 [P123S]; experiment: Chaperone activity at recombinant human C-terminal FLAG-tagged pendrin P123S mutant expressed in HEK293 cells assessed as increase in localization of protein mutant in plasma membrane at 1 to 30 mM after 12 hrs by DAPI staining based immunofluorescence microscopic analysis; type: cell-based
Method in brief: (§5)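 Stable P123S pendrin HEK293 cells were screened in 96-well plates after 12 h exposure to compound or 0.1% DMSO. WT cells with vehicle served as positive control. Cells were anti-FLAG/DAPI immunostained, and about 100 cells per field across 100 fields were imaged by automated high-content analysis. The read-out was cytoplasmic fluorescence intensity in a 5-pixel band 2–7 pixels inside the cell outline.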

[7] = test system: T1, Pendrin (Homo sapiens), O43511 [P123S]; experiment: Chaperone activity at recombinant human C-terminal FLAG-tagged pendrin P123S mutant expressed in HEK293 cells assessed as translocation of mutant protein from cytoplasm to plasma membrane at 3 mM measured after 12 hrs by DAPI staining based immunofluorescence microscopic analysis; type: cell-based; method in brief: as §4
[8] = test system: T1, Pendrin (Homo sapiens), O43511 [P123S]; experiment: as §1, with “12” for “6”; type: cell-based; method in brief: as §2
HEK293 [9] = experiment: Cytotoxicity against HEK293 cells harboring pendrin P123S mutant assessed as decrease in cell viability at 15 mM after 72 hrs by MTT assay; type: cell-based; conditions: human, hek293, 72 h, 15000 µM
HEK293 [10] = experiment: Induction of HEK293 cell aggregation measured after 12 hrs by DAPI staining based immunofluorescence microscopic method; conditions: human, hek293, 12 h
Method in brief: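 Stable P123S pendrin HEK293 cells were incubated with compound for 12 h in 35 mm dishes, then immunostained with anti-FLAG and DAPI. Cell aggregation was observed under a fluorescence microscope.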

[11] = test system: T1, Pendrin (Homo sapiens), O43511 [P123S]; experiment: as §1, with “0.1” for “10”; type: cell-based; method in brief: as §2
[12] = test system: T1, Pendrin (Homo sapiens), O43511 [P123S]; experiment: Chaperone activity at recombinant human C-terminal FLAG-tagged pendrin P123S mutant expressed in HEK293 cells assessed as increase in localization of protein mutant in plasma membrane at 0.03 to 1 mM after 12 hrs by DAPI staining based immunofluorescence microscopic analysis; type: cell-based; method in brief: as §5
[13] = test system: T1, Pendrin (Homo sapiens), O43511 [P123S]; experiment: Chaperone activity at recombinant human C-terminal FLAG-tagged pendrin P123S mutant expressed in HEK293 cells assessed as translocation of mutant protein from cytoplasm to plasma membrane at 0.1 mM measured after 12 hrs by DAPI staining based immunofluorescence microscopic analysis; type: cell-based; method in brief: as §4
[14] = test system: T1, Pendrin (Homo sapiens), O43511 [P123S]; experiment: Potency index, ratio of compound effect to salicylate effect for chaperone activity at recombinant human C-terminal FLAG-tagged pendrin P123S mutant expressed in HEK293 cells assessed as translocation of mutant protein from cytoplasm to plasma membrane; type: cell-based
[15] = test system: T1, Pendrin (Homo sapiens), O43511 [P123S]; experiment: Chaperone activity at recombinant human C-terminal FLAG-tagged pendrin P123S mutant expressed in HEK293 cells assessed as fluorescence intensity ratio of plasma membrane to cytoplasm at 0.3 mM measured after 12 hrs by DAPI staining based immunofluorescence microscopic method; type: cell-based; method in brief: as §3
[16] = test system: T1, Pendrin (Homo sapiens), O43511 [P123S]; experiment: Chaperone activity at recombinant human C-terminal FLAG-tagged pendrin P123S mutant expressed in HEK293 cells assessed as fluorescence intensity ratio of plasma membrane to cytoplasm at 0.1 mM measured after 12 hrs by DAPI staining based immunofluorescence microscopic method; type: cell-based; method in brief: as §3
[17] = test system: T1, Pendrin (Homo sapiens), O43511 [P123S]; experiment: as §1, with “0.1” for “10”, “12” for “6”; type: cell-based; method in brief: as §2

Row | SMILES | IC50 (HEK293 [1]) | Activity [6] | Activity (HEK293 [9]) | further results
1 | O=C(O)CC(=O)O [MALONIC ACID] | 9.7 mM | – | – | –
2 | Cc1ccc(O)c(C(=O)O)c1 | 9.8 mM | – | – | Activity [2]: Active; Activity [3]: Dose-dependent effect; Ratio [4]: 1.7; Activity [5]: Active
3 | O=C(O)c1cc([N+](=O)[O-])ccc1O | 5.3 mM | Active | – | Activity [2]: Active; Activity [7]: Active; Activity [3]: Dose-dependent effect; Ratio [4]: 1.3; Activity [8]: Active
4 | OB(O)c1ccccc1O | > 15 mM | Active | 22.3% | Activity (HEK293 [10]): Toxic
5 | O=C(O)c1ccc(O)c(O)c1 [PROTOCATECHUIC ACID] | > 15 mM | inactive | 37% | –
6 | CC(=O)Oc1ccccc1C(=O)O [ASPIRIN] | 10.2 mM | inactive | – | –
7 | Nc1ccccc1C(=O)O [ANTHRANILIC ACID] | > 15 mM | inactive | 46.9% | –
8 | OCCc1ccccc1O | > 15 mM | Active | 38.3% | Activity (HEK293 [10]): Toxic
9 | O=C(O)Cc1ccccc1O | 12.1 mM | Active | – | –
10 | Nc1cccc(CO)c1 | > 15 mM | – | 46.7% | –
11 | CC(O)CC(=O)O (stereo unspecified) | > 15 mM | Active | – | –
12 | Nc1ccccc1CO [ISATOIC ANHYDRIDE] | – | – | – | Activity [11]: Active; Activity [12]: Active; Activity [13]: Active; Ratio [14]: 100; Activity [3]: Dose-dependent effect; Ratio [15]: 1.8; Ratio [16]: 0.9; Activity [17]: Active
13 | Nc1ccccc1CCO | > 15 mM | inactive | 35.8% | –
14 | O=C(O)c1ccccc1O [SALICYLIC ACID] | > 15 mM | – | 4.2% | Activity [2]: inactive; Activity [3]: Dose-dependent effect; Ratio [4]: 1
15 | O=C(O)c1ccc([N+](=O)[O-])cc1O | 12.5 mM | Active | – | Activity (HEK293 [10]): Toxic
16 | O=C(O)c1ccccc1S [THIOSALICYLIC ACID] | 12.7 mM | inactive | – | –
17 | O=C(O)c1cccc(O)c1O [2,3-DIHYDROXYBENZOIC ACID] | > 15 mM | inactive | 47.4% | –
18 | Nc1ccc(O)c(C(=O)O)c1 [MESALAMINE] | > 15 mM | inactive | 35.5% | –
19 | Nc1ccc(CO)cc1 | 12.7 mM | – | – | –
20 | O=C(O)c1cc(O)ccc1O [GENTISIC ACID] | > 15 mM | inactive | 46.8% | –
21 | OCc1ccccc1O [SALICYL ALCOHOL] | > 15 mM | inactive | 25.3% | –
22 | O=C(O)c1c(O)cccc1O | 10.6 mM | inactive | – | –
